Assay results: ChEMBL document CHEMBL1152945, “Synthesis and biological activity of a fluorescent schweinfurthin analogue” (Bioorg Med Chem, 2009)
Activity calls are given as the source filed them. No cut-off for these calls is given here.

Tests used:
[1] = test system: SF-295; assay: Cytotoxicity against human SF295 cells after 44 hrs by MTT assay; assay type: functional, cell-based; conditions: SF-295, 44 h
In short: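 SF-295 glioblastoma cells grown in RPMI 1640 with 10% fetal calf serum and pen-strep at 37 °C, 5% CO2. Plated in 24-well plates and dosed at 65% confluency. Thiazolyl blue tetrazolium added 44 h after treatment. At 48 h, HCl/Triton X-100/isopropanol solubiliser added, then overnight at 37 °C with gentle agitation. Absorbance read at 540 nm, 630 nm reference.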

[2] = test system: SNB-75; assay: Cytotoxicity against human SNB75 cells after 44 hrs by MTT assay; assay type: functional; conditions: SNB-75, 44 h
[3] = test system: SF-539; assay: Cytotoxicity against human SF539 cells after 44 hrs by MTT assay; assay type: functional; conditions: SF-539, 44 h
[4] = test system: A549; assay: Effect on morphology of human A549 cells at 500 nM after 24 hrs using DAPI staining by multi-photon microscopy; assay type: functional, cell-based
In short: (§1)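 Cells grown on sterile coverslips to 65% confluency, then treated. Then fixed in 3.7% formaldehyde for 15 min, permeabilized in 0.2% Triton X-100 for 4 min, blocked in 1% BSA for 30 min and stained 20 min with phalloidin for F-actin. Mounted in DAPI-containing medium, imaged by multi-photon microscopy. SF-295 kept in RPMI 1640; A549 in F-12; both with 10% FCS.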

[5] = test system: A549; assay: Cytotoxicity against human A549 cells after 44 hrs by MTT assay; assay type: functional, cell-based
In short: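 A549 cells in F-12 medium with 10% fetal calf serum and pen-strep, 37 °C, 5% CO2, treated in 24-well plates at 65% confluency. MTT added 44 h after treatment; at 48 h, solubilizer (HCl, Triton X-100, isopropanol) added, overnight at 37 °C with gentle agitation. Absorbance read at 540 nm with 630 nm reference.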

[6] = test system: SF-295; assay: Effect on cytosolic localization in human SF295 cells assessed as increase in fluorescence intensity at 100 nM by fluorescence microscopy; assay type: functional, cell-based
In short: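 SF-295 cells on sterile coverslips at 65% confluency, treated for varied intervals across a concentration range. Washed three times in complete medium to remove compound, mounted right away, and live compound fluorescence imaged by multi-photon microscopy against untreated-cell autofluorescence.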

[7] = test system: SF-295; assay: Inhibition of ROCK in human SF295 cells assessed as change in morphology at 10 uM after 24 hrs using DAPI staining by multi-photon microscopy; assay type: cell-based; in short: as §1
[8] = test system: A549; assay: Effect on morphology of human A549 cells at 500 nM after 48 hrs using DAPI staining by multi-photon microscopy; assay type: functional, cell-based; in short: as §1
[9] = test system: SF-295; assay: Effect on morphology of human SF295 cells at 500 nM after 24 hrs using DAPI staining by multi-photon microscopy; assay type: functional, cell-based; in short: as §1
[10] = test system: SF-295; assay: Effect on morphology of human SF295 cells at 500 nM after 48 hrs using DAPI staining by multi-photon microscopy; assay type: functional, cell-based; in short: as §1
[11] = test system: SF-295; assay: Effect on morphology of human SF295 cells assessed as induction of ruffled F-actin at 10 uM after 24 hrs using DAPI staining by multi-photon microscopy; assay type: functional, cell-based; in short: as §1
[12] = test system: A549; assay: Effect on morphology in human A549 cells assessed as induction of ruffled F-actin at 10 uM after 24 hrs using DAPI staining by multi-photon microscopy; assay type: functional, cell-based; in short: as §1

## CC(C)=CCC/C(C)=C/Cc1c(O)cc(/C=C/c2cc(O)c3c(c2)C[C@@H]2C(C)(C)[C@H](O)[C@H](O)C[C@@]2(C)O3)cc1O [SCHWEINFURTHIN A]
[1]
  GI50: 11 nM
[2]
  GI50: 15 nM
[3]
  GI50: 10 nM

## COc1cc(/C=C/c2cc(O)c(/C=C/c3cccc(O)c3)c(O)c2)cc2c1O[C@]1(C)CC[C@@H](O)C(C)(C)[C@H]1C2
[4]
  Activity: inactive
[5]
  Activity: Active
[1]
  IC50: 800 nM
[6]
  Activity: Active
[7]
  Activity: Active
[8]
  Activity: inactive
[9]
  Activity: inactive
[10]
  Activity: Active

## C[C@@H](N)[C@H]1CC[C@H](C(=O)Nc2ccncc2)CC1
[11]
  Activity: Active
[12]
  Activity: Active

## COc1cc(/C=C/c2cc(O)c(C/C=C(\C)CCC=C(C)C)c(O)c2)cc2c1O[C@]1(C)CC[C@@H](O)C(C)(C)[C@H]1C2
[7]
  Activity: Active
